From article PMC3426361 (Journal of biomolecular screening, 2010)

Molecular target: TDP-43 (Homo sapiens, UniProt Q13148)
Assay: Association and dissociation rates of bt-TAR-32 and bt-TG6 binding to TDP-43
Conditions: slope of kobs vs ligand concentration; arithmetic mean ± SEM, 3 determinations
In short: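 GST-tagged TDP-43 (5 ng/mL, 40 pM) on anti-GST beads (10 μg/mL, preincubated) added at staggered times to biotinylated oligonucleotide (0.25–6.0 nM) prebound 30 min RT to streptavidin donor beads (10 μg/mL). Buffer: 25 mM Tris pH 7.4, 0.1% BSA, 0.1% Triton X-100. AlphaScreen signal read together at end, dark, RT. kobs from one-site exponential association fits per concentration.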

Sequence of TDP-43 (Q13148 whole entry): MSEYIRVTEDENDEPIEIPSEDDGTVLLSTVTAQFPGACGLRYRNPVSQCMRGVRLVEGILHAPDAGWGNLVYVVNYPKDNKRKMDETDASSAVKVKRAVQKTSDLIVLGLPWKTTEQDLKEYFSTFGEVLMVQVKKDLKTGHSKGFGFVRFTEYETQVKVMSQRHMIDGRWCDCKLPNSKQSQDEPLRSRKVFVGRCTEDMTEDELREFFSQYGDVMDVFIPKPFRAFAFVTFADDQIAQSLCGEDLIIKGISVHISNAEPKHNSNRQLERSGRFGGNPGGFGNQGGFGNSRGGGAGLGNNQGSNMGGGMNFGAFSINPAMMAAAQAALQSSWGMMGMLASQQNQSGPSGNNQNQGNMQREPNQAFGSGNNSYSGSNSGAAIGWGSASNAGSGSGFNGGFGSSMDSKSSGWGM

5′-CTGCTTTTTGCCTGTACTGGGTCTCTGTGGTT-3′ (DNA CTGCTTTTTGCCTGTACTGGGTCTCTGTGGTT; chemistry not given here) [TAR-32]
kon: 2.4 ± 0.93 µmol⁻¹ min⁻¹
